Measurements gathered from unrelated publications.
Each line is one published result; the experiments were not run side by side. Converted amounts (≈) assume the structure as drawn.

Compound | organism | assay | system | setting | endpoint | result
COC(=O)c1cc(-c2cccc(NC(=O)Nc3ccc(Cl)c(C(F)(F)F)c3)c2)on1 | Mycobacteroides abscessus | microbial growth, broth dilution | ATCC19977 | 48 h | MIC | > 64 µg/mL
O=C(N[C@H](CO)[C@H](O)c1ccc([N+](=O)[O-])cc1)C(Cl)Cl | Bacillus | microbial growth, broth dilution | ATCC27859 | 18 h | MIC | 0.98 µg/mL (≈ 3.03 µM)
C[n+]1ccc(/C=C2\Sc3ccccc3N2CCCN2CCCCC2)c2ccccc21.[I-] | Pseudomonas aeruginosa | microbial growth, broth dilution | ATCCBAA2108 | drug-resistant strain | MIC | 64 µg/mL
O=C(N[C@H](CO)[C@H](O)c1ccc([N+](=O)[O-])cc1)C(Cl)Cl | Bacillus | microbial growth, broth dilution | ATCC27859 |  | MIC | 0.98 µg/mL (≈ 3.03 µM)
CCOC(=O)c1cc(-c2cccc(NC(=O)Nc3ccc(Cl)c(Cl)c3)c2)on1 | Mycobacteroides abscessus | microbial growth, broth dilution | ATCC19977 | 48 h | MIC | > 64 µg/mL
CCCCCOc1ccc(-c2cc(-c3ccc(C(=O)N[C@H]4C[C@@H](O)[C@@H](O)NC(=O)[C@@H]5[C@@H](O)[C@@H](C)CN5C(=O)[C@H]([C@H](O)CC(N)=O)NC(=O)[C@H]([C@H](O)[C@@H](O)c5ccc(O)c(OS(=O)(=O)O)c5)NC(=O)[C@@H]5C[C@@H](O)CN5C(=O)[C@H]([C@@H](C)O)NC4=O)cc3)no2)cc1 | Kluyveromyces marxianus | biofilm formation |  | 1 µg/mL | inhibition | 53%
[2H]C([2H])(c1cc(F)c(F)cc1F)n1c(=O)n(Cc2ncn(C)n2)c(=O)[nH]/c1=N\c1cc2cn(C)nc2cc1Cl | Alphacoronavirus 1 | viral replication, inhibitor, qPCR | CRFK |  | EC50 | ~50 µM
COC(=O)c1cc(-c2cccc(NC(=O)Nc3ccc(F)c(F)c3)c2)on1 | Mycobacteroides abscessus | microbial growth, broth dilution | ATCC19977 | 48 h | MIC | > 64 µg/mL
CC[C@H](C)[C@H]1C(=O)N2CCC[C@H]2C(=O)O[C@H](C(C)(C)C)C[C@@H](C)C[C@H](O)[C@H](C)C2=N[C@@H](CCC(=O)N[C@@H](Cc3ccc(OC)cc3)C(=O)N(C)[C@@H](C)C(=O)N1C)CS2 | Zika virus | viral replication | Huh7.5 | 24 h | IC50 | 0.015 µM
CC1CCN(CCCN2/C(=C/c3cc[n+](C)c4ccccc34)Sc3ccccc32)CC1.[I-] | Pseudomonas aeruginosa | microbial growth, broth dilution | ATCCBAA2108 | drug-resistant strain | MIC | 16 µg/mL
